In ChEMBL document CHEMBL3046597, “Synthesis of new carboxylesterase inhibitors and evaluation of potency and water solubility” (Chem Res Toxicol, 2001):
Converted amounts (≈) assume the structure as drawn.

Tests used:
[1] = Solubility of the compound in sodium phosphate buffer at pH 7.4; assay type: physicochemical
Liver carboxylesterase = molecular target: T1, Liver carboxylesterase (Sus scrofa, UniProt Q29550); experiment: Inhibition of Sus scrofa (pig) carboxylesterase isolated from liver in using p-nitrophenyl acetate as substrate incubated for 5 min prior to substrate addition measured for 2 min by spectrophotometric analysis
T1 sequence (Q29550 whole entry): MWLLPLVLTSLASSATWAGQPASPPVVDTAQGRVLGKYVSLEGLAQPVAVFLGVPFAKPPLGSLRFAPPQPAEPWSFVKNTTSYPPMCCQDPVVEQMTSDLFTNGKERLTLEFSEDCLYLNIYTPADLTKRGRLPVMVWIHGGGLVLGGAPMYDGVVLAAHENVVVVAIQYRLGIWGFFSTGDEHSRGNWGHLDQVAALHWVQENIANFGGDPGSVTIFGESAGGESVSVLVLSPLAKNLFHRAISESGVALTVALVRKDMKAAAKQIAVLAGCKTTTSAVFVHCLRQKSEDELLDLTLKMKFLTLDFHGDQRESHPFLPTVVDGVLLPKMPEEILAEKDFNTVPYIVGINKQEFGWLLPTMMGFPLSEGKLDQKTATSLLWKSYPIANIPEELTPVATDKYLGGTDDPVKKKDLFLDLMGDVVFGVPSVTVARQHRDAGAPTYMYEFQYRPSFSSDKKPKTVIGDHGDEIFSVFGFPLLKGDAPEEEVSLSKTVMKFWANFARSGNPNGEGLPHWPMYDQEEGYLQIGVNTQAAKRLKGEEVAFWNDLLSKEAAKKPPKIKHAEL
In short: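 Crude porcine liver carboxylesterase, partially purified, working solution 0.02 mg total protein/mL (0.3 units/mL) in 0.1 M sodium phosphate, pH 7.4; […]. Inhibitors from DMF stocks (≤1% DMF, solvent-corrected). PNPA at 0.5 mM final, 30 °C, kinetic read at 405 nm.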

[2] = molecular target: T2, Juvenile hormone esterase (Trichoplusia ni, UniProt P30809+P30810); experiment: Inhibition of Trichoplusia ni (cabbage looper) juvenile hormone esterase isolated from fifth-intsar larval stage using [3H]JH 3 as substrate incubated for 10 min prior to substrate addition measured after 15 min by liquid scintillation counting; assay type: protein assay
T2 sequence (P30809 whole entry): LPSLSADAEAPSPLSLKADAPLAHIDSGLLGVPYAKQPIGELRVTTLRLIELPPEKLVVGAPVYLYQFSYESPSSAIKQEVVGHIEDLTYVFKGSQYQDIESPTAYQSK
T2 sequence (P30810 whole entry): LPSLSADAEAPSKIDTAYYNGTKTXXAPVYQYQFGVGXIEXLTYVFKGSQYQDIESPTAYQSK
In short: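 Day-2 fifth-instar larval hemolymph collected with PTU, spun at 1000g, diluted 1:1 in 0.1 M phosphate pH 7.4 with 0.01% PTU, then diluted 300-fold in 0.1 M sodium phosphate pH 7.4 containing 0.1 mg/mL BSA. Inhibitors (DMF ≤1%) preincubated at 30 °C. JH III 5 µM final, 30 °C. Isooctane partition, aqueous-phase radioactivity counted.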

[3] = molecular target: T3, Liver carboxylesterase B-1 (Rattus norvegicus, UniProt Q63010); experiment: Inhibition of carboxylesterase in Fischer 344 Rattus norvegicus (rat) liver microsomes using p-nitrophenyl acetate as substrate incubated for 5 min prior to substrate addition measured for 2 min by spectrophotometric analysis
T3 sequence (Q63010 whole entry): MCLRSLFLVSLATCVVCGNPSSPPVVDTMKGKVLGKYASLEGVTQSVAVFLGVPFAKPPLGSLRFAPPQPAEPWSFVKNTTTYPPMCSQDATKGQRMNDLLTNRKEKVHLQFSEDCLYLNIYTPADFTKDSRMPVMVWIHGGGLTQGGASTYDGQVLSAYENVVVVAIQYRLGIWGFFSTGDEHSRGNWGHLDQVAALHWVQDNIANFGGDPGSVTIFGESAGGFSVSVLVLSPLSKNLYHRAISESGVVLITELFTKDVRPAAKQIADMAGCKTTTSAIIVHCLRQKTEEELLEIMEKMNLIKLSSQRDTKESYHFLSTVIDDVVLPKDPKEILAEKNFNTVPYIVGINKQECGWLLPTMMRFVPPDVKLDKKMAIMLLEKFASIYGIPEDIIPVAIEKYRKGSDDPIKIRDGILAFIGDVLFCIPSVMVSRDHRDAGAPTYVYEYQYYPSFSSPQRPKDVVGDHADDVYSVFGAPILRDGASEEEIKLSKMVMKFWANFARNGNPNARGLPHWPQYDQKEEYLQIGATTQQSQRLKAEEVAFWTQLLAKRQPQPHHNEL
In short: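 Livers from 8-week-old rats, perfused with 1% KCl; 100000g microsomal pellet solubilized in 1% n-octyl β-D-glucopyranoside and recentrifuged. Assayed at 0.8 mg/mL protein in 0.1 M sodium phosphate pH 7.4, 30 °C. PNPA 0.5 mM final, read at 405 nm. DMF ≤1%, solvent-corrected.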

IC50 (Liver carboxylesterase) [nM] | IC50 [2] [nM] | IC50 [3] [nM] | SMILES | solubility [1] [µM]
5640 | 147 | 24.5 | CCCCCCCCS(=O)(=O)CC(O)(O)C(F)(F)F | 1500 (≈ 460 µg/mL)
54.3 | – | 54.6 | CCCCCCSCC(=O)C(F)(F)F | –
3390 | 1780 | 1500 | O=S(=O)(CCc1ccccc1)CC(O)(O)C(F)(F)F | –
75.3 | – | 162 | O=C(CSCCc1ccccc1)C(F)(F)F | –
1420 | 119 | 6.3 | CCCCCCCCCCS(=O)(=O)CC(O)(O)C(F)(F)F | –
119 | 15 | 164 | CCCCCCCCCCCCSCC(=O)C(F)(F)F | –
39000 | 354 | 1290 | CCCCCCS(=O)(=O)CC(O)(O)C(F)(F)F | –
473 | 191 | 10.3 | CCCCCCCCCCCCS(=O)(=O)CC(O)(O)C(F)(F)F | –

SMILES | IC50 (Liver carboxylesterase) [nM] | IC50 [2] [nM] | IC50 [3] [nM] | solubility [1] [µM]
CCCCCCCCSCC(=O)C(F)(F)F | 36.8 | 1.6 | 37.2 | 200 (≈ 51.3 µg/mL)
CCCCCCCCCCSCC(=O)C(F)(F)F | 135 | 20 | 115 | –
